{"source": "ChEMBL document CHEMBL4266038", "about": "“Total Synthesis of Xanthoangelol B and Its Various Fragments: Toward Inhibition of Virulence Factor Production of Staphylococcus aureus” (J Med Chem, 2018)", "key": {"[1]": {"test_system": "Staphylococcus aureus subsp. aureus USA300", "assay": "Inhibition of Staphylococcus aureus USA300 GFP-fused SaeRS at 20 uM after 8 hrs by fluorescence-based assay", "outline": "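Reporter strain S. aureus carrying a P_hlam-gfp fusion (kept on chloramphenicol 5 µg/ml) was grown in TSB to OD600 = 1 and diluted to 5x10^5 cells/ml with compound; DMSO served as blank. Cultures were shaken at 37 °C for 8 h, then GFP (ex 485/em 515 nm) and OD600 were read.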"}, "Staphylococcus aureus [2]": {"test_system": "Staphylococcus aureus", "assay": "Growth inhibition of Staphylococcus aureus USA300 at 16 uM after 20 hrs", "type": "organism-based", "outline": "(§1)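 USA300 was grown in TSB at 37 °C with shaking at 250 rpm. Growth was followed in the presence of compound for 8 h and for 20 h, in triplicate.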"}, "Staphylococcus aureus [3]": {"test_system": "Staphylococcus aureus", "assay": "Growth inhibition of Staphylococcus aureus USA300 at 64 uM after 20 hrs", "type": "organism-based", "outline": "as §1"}, "[4]": {"test_system": "Staphylococcus aureus subsp. aureus USA300", "assay": "Inhibition of Staphylococcus aureus USA300 SaeRS assessed as reduction in alpha-hemolysin gene expression at 8 uM after 6 hrs by qRT-PCR analysis"}, "[5]": {"test_system": "Staphylococcus aureus subsp. aureus USA300", "assay": "Inhibition of Staphylococcus aureus USA300 SaeRS assessed as reduction in aureolysin gene expression at 8 uM after 6 hrs by qRT-PCR analysis"}, "[6]": {"test_system": "Staphylococcus aureus subsp. aureus USA300", "assay": "Inhibition of Staphylococcus aureus USA300 SaeRS assessed as reduction in gamma-hemolysin gene expression at 8 uM after 6 hrs by qRT-PCR analysis"}, "[7]": {"test_system": "Staphylococcus aureus subsp. aureus USA300", "assay": "Inhibition of Staphylococcus aureus USA300 SaeRS assessed as reduction in staphylokinase gene expression at 8 uM after 6 hrs by qRT-PCR analysis", "outline": "(§2)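 S. aureus cultures were treated with compound for 6 h. Total RNA was stabilised and purified with enzymatic disruption, then reverse-transcribed with random hexamers. qRT-PCR used an intercalating dye, with transcripts normalised to 16S rRNA, in triplicate.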"}, "Staphylococcus aureus [8]": {"test_system": "Staphylococcus aureus", "assay": "Reduction in Staphylococcus aureus USA300 sarA gene expression at 8 uM after 6 hrs by qRT-PCR analysis", "type": "functional", "outline": "as §2"}, "HeLa [9]": {"test_system": "HeLa", "assay": "Cytotoxicity against human HeLa cells assessed as reduction in cell viability at 8 uM after 72 hrs by fluorescein diacetate/propidium iodide double staining based confocal microscopy"}, "HeLa [10]": {"test_system": "HeLa", "assay": "Cytotoxicity against human HeLa cells assessed as reduction in cell viability at >IC50 concentration after 72 hrs by fluorescein diacetate/propidium iodide double staining based confocal microscopy"}, "Staphylococcus aureus [11]": {"test_system": "Staphylococcus aureus", "assay": "Antivirulence activity in Staphylococcus aureus USA300-infected Galleria mellonella larvae model injected at every 12 h interval for 72 hrs", "type": "functional, organism-based", "outline": "(§3)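 G. mellonella larvae, 10 per group, were each injected with 20 µl of USA300 inoculum (5x10^6 cfu) into the lower left proleg and held at 37 °C in the dark without food. Treatment was given after infection and repeated every 12 h over 72 h, at doses up to 4.085 or 4.262 mg/kg body weight. Survival was scored daily along with activity, silk production and melanization.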"}, "Staphylococcus aureus [12]": {"test_system": "Staphylococcus aureus", "assay": "Antivirulence activity in Staphylococcus aureus USA300-infected Galleria mellonella larvae model assessed as larvae survival at 4.1 mg/kg injected at 2 hrs post infection at every 12 hr interval for 72 hrs (reference value: 20%)", "type": "functional", "outline": "as §3"}, "Staphylococcus aureus [13]": {"test_system": "Staphylococcus aureus", "assay": "Antibacterial activity against Staphylococcus aureus USA300 assessed as log reduction in bacterial burden after 72 hrs", "type": "functional, organism-based", "outline": "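Galleria mellonella larvae (10 per group) injected in the lower left proleg with 5x10^6 cfu USA300 in 20 µl, held at 37 °C in the dark; treatment began 2 h post infection and was re-injected every 12 h for 72 h. Haemolymph was plated on blood agar to count S. aureus burden at 72 h.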"}, "[14]": {"biological_target": "T1, Histidine protein kinase SaeS (Staphylococcus aureus (strain NCTC 8325)) (UniProt Q2G2U1)", "T1 sequence (whole entry)": "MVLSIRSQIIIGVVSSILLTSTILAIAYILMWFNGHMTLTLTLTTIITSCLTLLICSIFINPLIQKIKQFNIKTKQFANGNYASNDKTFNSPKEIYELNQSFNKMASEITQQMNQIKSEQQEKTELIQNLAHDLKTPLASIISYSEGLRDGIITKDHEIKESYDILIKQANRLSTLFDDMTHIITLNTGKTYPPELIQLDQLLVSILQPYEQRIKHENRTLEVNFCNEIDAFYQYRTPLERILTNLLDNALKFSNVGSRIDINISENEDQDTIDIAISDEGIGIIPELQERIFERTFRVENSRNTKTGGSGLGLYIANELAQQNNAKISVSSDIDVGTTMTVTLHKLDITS", "assay": "Inhibition of phosphotransfer reaction from recombinant Staphylococcus aureus phosphorylated His6-tagged SaeS kinase domain to Staphylococcus aureus SaeR expressed in Escherichia coli BL21(DE3) at 0.2 mM after 60 mins by coomassie-brilliant blue staining based SDS PAGE/autoradiographic analysis"}, "Staphylococcus aureus [15]": {"test_system": "Staphylococcus aureus", "assay": "Growth inhibition of Staphylococcus aureus USA300 up to 64 uM after 8 to 20 hrs", "type": "organism-based", "outline": "as §1"}, "[16]": {"test_system": "Staphylococcus aureus subsp. aureus USA300", "assay": "Inhibition of Staphylococcus aureus USA300 SaeRS assessed as reduction in alpha-hemolysin gene expression at 10 uM after 6 hrs by qRT-PCR analysis"}, "[17]": {"test_system": "Staphylococcus aureus subsp. aureus USA300", "assay": "Inhibition of Staphylococcus aureus USA300 SaeRS assessed as reduction in aureolysin gene expression at 10 uM after 6 hrs by qRT-PCR analysis"}, "[18]": {"test_system": "Staphylococcus aureus subsp. aureus USA300", "assay": "Inhibition of Staphylococcus aureus USA300 SaeRS assessed as reduction in gamma-hemolysin gene expression at 10 uM after 6 hrs by qRT-PCR analysis"}, "[19]": {"test_system": "Staphylococcus aureus subsp. aureus USA300", "assay": "Inhibition of Staphylococcus aureus USA300 SaeRS assessed as reduction in staphylokinase gene expression at 10 uM after 6 hrs by qRT-PCR analysis", "outline": "as §2"}, "Staphylococcus aureus [20]": {"test_system": "Staphylococcus aureus", "assay": "Reduction in Staphylococcus aureus USA300 sarA gene expression at 10 uM after 6 hrs by qRT-PCR analysis", "type": "functional", "outline": "as §2"}, "Staphylococcus aureus [21]": {"test_system": "Staphylococcus aureus", "assay": "Antivirulence activity in Staphylococcus aureus USA300-infected Galleria mellonella larvae model assessed as larvae survival at 4.3 mg/kg injected at 2 hrs post infection at every 12 hr interval for 72 hrs (reference value: 20%)", "type": "functional", "outline": "as §3"}, "[22]": {"biological_target": "T1, Histidine protein kinase SaeS (Staphylococcus aureus (strain NCTC 8325))", "assay": "Binding affinity to Staphylococcus aureus MBP-fused SaeS by STD-NMR spectrophotometry", "outline": "(§4)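 Saturation transfer difference 1D NMR with ligand fixed at 1.0 mM, prepared from a stock in deuterated DMSO. Protein was either 30 µM minimal SaeS kinase domain fused to maltose binding protein (MBP-SaeS) or 0.1 mM minimal kinase domain, dialysed into NMR buffer beforehand.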"}, "[23]": {"biological_target": "T1, Histidine protein kinase SaeS (Staphylococcus aureus (strain NCTC 8325))", "assay": "Inhibition of phosphotransfer reaction from recombinant Staphylococcus aureus phosphorylated His6-tagged SaeS kinase domain to Staphylococcus aureus SaeR expressed in Escherichia coli BL21(DE3) at 0.2 to 1 mM after 60 mins by coomassie-brilliant blue staining based SDS PAGE/autoradiographic analysis"}, "[24]": {"biological_target": "T1, Histidine protein kinase SaeS (Staphylococcus aureus (strain NCTC 8325))", "assay": "Binding affinity to Staphylococcus aureus SaeS assessed as T2-rerelaxation time of compound peak at 1 mM by 1D CPMG method", "outline": "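Transverse-relaxation-filtered 1D NMR using a CPMG pulse train. Ligand fixed at 1.0 mM, from a stock in deuterated DMSO; minimal SaeS kinase domain at 0.1 mM, dialysed into NMR buffer.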"}, "[25]": {"biological_target": "T1, Histidine protein kinase SaeS (Staphylococcus aureus (strain NCTC 8325))", "assay": "Binding affinity to Staphylococcus aureus SaeS kinase domain at 1 mM by 1D-NMR analysis", "outline": "as §4"}}, "note": "Calls of active or inactive are those of the source. The rule behind the calls is not given here."}
{"smiles": "C=CCc1c(O)ccc(C(=O)/C=C/c2ccc(O)cc2)c1O", "values": [{"measurement": "inhibition", "setting": "[1]", "result": "inactive"}]}
{"smiles": "C=C(C)C(O)CC/C(C)=C/Cc1c(O)ccc(C(=O)/C=C/c2ccc(O)cc2)c1O", "note": "(centres undefined) [XANTHOANGELOL B]", "values": [{"measurement": "growth inhibition (GI)", "setting": "Staphylococcus aureus [2]", "result": "Toxic"}, {"measurement": "growth inhibition (GI)", "setting": "Staphylococcus aureus [3]", "result": "Toxic"}, {"measurement": "inhibition", "setting": "[4]", "result": "Active"}, {"measurement": "inhibition", "setting": "[5]", "result": "Active"}, {"measurement": "inhibition", "setting": "[6]", "result": "Active"}, {"measurement": "inhibition", "setting": "[7]", "result": "Active"}, {"measurement": "Activity", "setting": "Staphylococcus aureus [8]", "result": "inactive"}, {"measurement": "Activity", "setting": "HeLa [9]", "result": "Non-Toxic"}, {"measurement": "Activity", "setting": "HeLa [10]", "result": "Non-Toxic"}, {"measurement": "Activity", "setting": "Staphylococcus aureus [11]", "result": "Dose-dependent effect"}, {"measurement": "survival at 4.1 mg/kg", "setting": "Staphylococcus aureus [12]", "result": 100, "unit": "%"}, {"measurement": "Activity", "setting": "Staphylococcus aureus [13]", "result": "Dose-dependent effect"}, {"measurement": "inhibition", "setting": "[14]", "result": "inactive"}]}
{"smiles": "CC(C)=CCC/C(C)=C/Cc1c(O)ccc(C(=O)/C=C/c2ccc(O)cc2)c1O", "values": [{"measurement": "inhibition", "setting": "[1]", "result": "inactive"}]}
{"smiles": "COc1ccc(C(=O)/C=C/c2ccc(O)cc2)c(O)c1C/C=C(\\C)CCC=C(C)C", "values": [{"measurement": "inhibition", "setting": "[1]", "result": "inactive"}]}
{"smiles": "O=C(/C=C/c1ccc(O)cc1)c1ccc(O)cc1O", "values": [{"measurement": "inhibition", "setting": "[1]", "result": "inactive"}]}
{"smiles": "C=CCc1c(O)ccc(C(C)=O)c1O", "values": [{"measurement": "inhibition", "setting": "[1]", "result": "inactive"}]}
{"smiles": "C=C(C)C(O)CC/C(C)=C/Cc1c(O)ccc(C(=O)CC(O)c2ccc(O)cc2)c1O", "note": "(centres undefined)", "values": [{"measurement": "growth inhibition (GI)", "setting": "Staphylococcus aureus [15]", "result": "Non-Toxic"}, {"measurement": "inhibition", "setting": "[16]", "result": "Active"}, {"measurement": "inhibition", "setting": "[17]", "result": "Active"}, {"measurement": "inhibition", "setting": "[18]", "result": "Active"}, {"measurement": "inhibition", "setting": "[19]", "result": "Active"}, {"measurement": "Activity", "setting": "Staphylococcus aureus [20]", "result": "inactive"}, {"measurement": "Activity", "setting": "HeLa [9]", "result": "Non-Toxic"}, {"measurement": "Activity", "setting": "HeLa [10]", "result": "Non-Toxic"}, {"measurement": "Activity", "setting": "Staphylococcus aureus [11]", "result": "Dose-dependent effect"}, {"measurement": "survival at 4.3 mg/kg", "setting": "Staphylococcus aureus [21]", "result": 100, "unit": "%"}, {"measurement": "Activity", "setting": "Staphylococcus aureus [13]", "result": "Dose-dependent effect"}, {"measurement": "Activity", "setting": "[22]", "result": "Active"}, {"measurement": "inhibition", "setting": "[23]", "result": "inactive"}, {"measurement": "Activity", "setting": "[24]", "result": "Active"}, {"measurement": "Activity", "setting": "[25]", "result": "Active"}]}
{"smiles": "C=C(C)CCC=C(C)C", "values": [{"measurement": "inhibition", "setting": "[1]", "result": "inactive"}]}
